Key:
HL-60 = assay: Cytotoxicity against human HL60 cells after 46 hrs by MTT assay; assay type: functional, cell-based; conditions: HL-60, 46 h
Method in brief: (§1)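 MTT read-out of survival in cells treated with test compound and compared with untreated control cells. IC50 is the concentration that lowers the surviving cell fraction to 50% of control. Values are means (μM) ± standard deviation from 3 experiments, each run in quintuple. Cancer-line IC50s were compared with normal-cell (HUVEC) IC50s by unpaired t-test.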

[1] = Lipophilicity, log P of the compound by HPLC analysis; assay type: physicochemical
HUVEC = assay: Cytotoxicity against HUVEC after 46 hrs by MTT assay; assay type: cell-based; conditions: Homo sapiens; method in brief: as §1
NALM-6 = assay: Cytotoxicity against human NALM6 cells after 46 hrs by MTT assay; assay type: functional, cell-based; conditions: NALM-6, 46 h; method in brief: as §1
WM-115 = assay: Cytotoxicity against human WM115 cells after 46 hrs by MTT assay; assay type: functional, cell-based; conditions: WM-115, 46 h; method in brief: as §1

`O=C1/C(=C/c2ccncc2)C(c2ccccc2)Oc2ccccc21` (stereo unspecified) showed an IC50 (HL-60) of 0.9 µM, a logP [1] of 2.98 and an IC50 (HUVEC) of 5.77 µM. It also gave an IC50 (NALM-6) of 1.6 µM and an IC50 (WM-115) of 6.3 µM.

`O=C1/C(=C\c2ccncc2)C(c2ccccc2)Oc2ccccc21` (stereo unspecified) showed an IC50 (HL-60) of 1.1 µM, a logP [1] of 2.85 and an IC50 (HUVEC) of 5.14 µM. The IC50 (NALM-6) was 0.7 µM and the IC50 (WM-115) was 4.6 µM.

With `O=C1/C(=C/c2ccc(O)cc2)COc2ccccc21` the IC50 (HL-60) was 5.7 µM, the logP [1] was 3.1 and the IC50 (NALM-6) was 32.3 µM. For the same compound, the IC50 (WM-115) was 69 µM.

For `O=C1/C(=C/c2ccccc2)COc2ccccc21`, the IC50 (HL-60) was 5.4 µM, the logP [1] was 3.07 and the IC50 (NALM-6) was 6.2 µM. It also gave an IC50 (WM-115) of 53.7 µM.

Compound `O=c1c(Cc2ccc(O)cc2)coc2ccccc12` has an IC50 (HL-60) of 46.7 µM, a logP [1] of 3.33 and an IC50 (NALM-6) of 49.8 µM. The IC50 (WM-115) was 57.2 µM.

`O=C1/C(=C\c2ccccc2)C(c2ccccc2)Oc2ccccc21` (stereo unspecified) showed an IC50 (HL-60) of 27.3 µM, a logP [1] of 3.9 and an IC50 (NALM-6) of over 1000 µM. It also gave an IC50 (WM-115) of 52.6 µM.

In the case of `O=C1/C(=C/c2ccccc2)C(c2ccccc2)Oc2ccccc21` (stereo unspecified), the IC50 (HL-60) is reported as 33.3 µM, the logP [1] is reported as 3.9 and the IC50 (NALM-6) is reported as 29.5 µM. For the same compound, the IC50 (WM-115) was 59.4 µM.

Work on `O=C1/C(=C\c2ccccc2)C(c2ccccc2)Oc2ccc(O)cc21` (stereo unspecified) yielded an IC50 (HL-60) of 7.3 µM, a logP [1] of 3.45 and an IC50 (NALM-6) of 58.8 µM. It also gave an IC50 (WM-115) of 9.1 µM.

For `O=C1/C(=C/c2ccccc2)C(c2ccccc2)Oc2ccc(O)cc21` (stereo unspecified), the IC50 (HL-60) was 5.8 µM, the logP [1] was 3.5 and the IC50 (NALM-6) was 8.7 µM. It also gave an IC50 (WM-115) of 44.5 µM.

In the case of `Cc1ccc(/C=C2\C(=O)c3ccccc3OC2c2ccccc2)cc1` (stereo unspecified), the IC50 (HL-60) is reported as 40.8 µM, the logP [1] is reported as 4.39 and the IC50 (NALM-6) is reported as over 1000 µM. The IC50 (WM-115) was 57 µM.

Work on `Cc1ccc(/C=C2/C(=O)c3ccccc3OC2c2ccccc2)cc1` (stereo unspecified) yielded an IC50 (HL-60) of 40.9 µM, a logP [1] of 4.36 and an IC50 (NALM-6) of 51.4 µM. It also gave an IC50 (WM-115) of 60.1 µM.

Compound `O=C1/C(=C\c2ccc(Cl)cc2)C(c2ccccc2)Oc2ccccc21` (stereo unspecified) has an IC50 (HL-60) of over 1000 µM, a logP [1] of 4.53 and an IC50 (NALM-6) of over 1000 µM. It also gave an IC50 (WM-115) of 27.4 µM.

In the case of `O=C1/C(=C/c2ccc(Cl)cc2)C(c2ccccc2)Oc2ccccc21` (stereo unspecified), the IC50 (HL-60) is reported as 5.8 µM, the logP [1] is reported as 4.46 and the IC50 (NALM-6) is reported as 7.4 µM. It also gave an IC50 (WM-115) of 52 µM.

`O=C1/C(=C\c2ccc(Br)cc2)C(c2ccccc2)Oc2ccccc21` (stereo unspecified) gave an IC50 (HL-60) of over 1000 µM, a logP [1] of 4.71 and an IC50 (HUVEC) of 29.1 µM. It also gave an IC50 (NALM-6) of over 1000 µM and an IC50 (WM-115) of 32.6 µM.

Work on `O=C1/C(=C/c2ccc(Br)cc2)C(c2ccccc2)Oc2ccccc21` (stereo unspecified) yielded an IC50 (HL-60) of 5.7 µM, a logP [1] of 4.46 and an IC50 (HUVEC) of 7.23 µM. For the same compound, the IC50 (NALM-6) was 6.9 µM and the IC50 (WM-115) was 25.9 µM.

`O=C1/C(=C\c2ccccc2)COc2ccccc21` showed an IC50 (HL-60) of 6.7 µM, a logP [1] of 2.89 and an IC50 (NALM-6) of 5.5 µM. For the same compound, the IC50 (WM-115) was 13.5 µM.

Compound `O=C1/C(=C\c2ccc(O)cc2)COc2ccccc21` has an IC50 (HL-60) of 6.5 µM, a logP [1] of 2.92 and an IC50 (NALM-6) of 466 µM. For the same compound, the IC50 (WM-115) was 12.1 µM.

`O=c1c(Cc2ccc([N+](=O)[O-])cc2)coc2ccccc12` gave an IC50 (HL-60) of 2.4 µM, a logP [1] of 3.93 and an IC50 (HUVEC) of 5.4 µM. For the same compound, the IC50 (NALM-6) was 5 µM and the IC50 (WM-115) was 6.1 µM.

In the case of `N#Cc1ccc(Cc2coc3ccccc3c2=O)cc1`, the IC50 (HL-60) is reported as 3.8 µM, the logP [1] is reported as 3.58 and the IC50 (NALM-6) is reported as 4.8 µM. It also gave an IC50 (WM-115) of 6.3 µM.

For `O=c1c(Cc2ccc(F)cc2)coc2ccccc12`, the IC50 (HL-60) was 19.1 µM, the logP [1] was 4.02 and the IC50 (NALM-6) was 8.2 µM. The IC50 (WM-115) was 53.2 µM.

Work on `O=c1c(Cc2cccc(O)c2)coc2ccccc12` yielded an IC50 (HL-60) of 6.3 µM, a logP [1] of 3.31 and an IC50 (NALM-6) of 7.3 µM. For the same compound, the IC50 (WM-115) was 17.6 µM.

For `O=C1CCOc2ccccc21` [CHROMANONE], the IC50 (HL-60) was 677 µM, the IC50 (NALM-6) was 674 µM and the IC50 (WM-115) was over 1000 µM.

`O=C1CC(c2ccccc2)Oc2ccccc21` (stereo unspecified) [FLAVANONE] showed an IC50 (HL-60) of 51.1 µM, an IC50 (NALM-6) of 57.6 µM and an IC50 (WM-115) of 71.2 µM.

Compound `O=C1C[C@@H](c2ccc(O)cc2)Oc2cc(O)cc(O)c21` [NARINGENIN] has an IC50 (HL-60) of 414 µM, an IC50 (NALM-6) of 426 µM and an IC50 (WM-115) of 525 µM.

In the case of `O=c1c(O)c(-c2ccc(O)c(O)c2)oc2cc(O)cc(O)c12` [QUERCETIN], the IC50 (HL-60) is reported as 58 µM, the IC50 (NALM-6) is reported as 77.1 µM and the IC50 (WM-115) is reported as 178 µM.
